Activity calls are given as the source filed them. The calls are words filed in the database; no cut-off is given here. A value given as a limit tells only on which side of the number the result lay.

The term ΔTm denotes the change in melting temperature against a reference sample. In general, pKa refers to the pH at which an ionisable group is half protonated. In general, IC50 refers to the concentration needed to halve the response being measured.

A short description of data set [1]: Binding affinity to salmon sperm DNA assessed as increase in thermal melting temperature by spectrophotometric analysis. The settings on record: Salmonidae.
Data set [2] is described as follows: Dissociation constant, pKa of the compound in 10 mM sodium phosphate buffer at pH 2 by UV spectroscopic analysis. It counts as physicochemical.
Data set [3] in a line: Cytotoxicity against human HL60 cells assessed as cell viability reduction incubated for 72 hrs by alamar blue assay. The settings on record: HL-60, 72 h. It counts as functional, cell-based. The gist of the method: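 HL-60 cells in log phase, 40,000 per well, were treated in triplicate with compound at 10–100 µM (final, 1:100 from ddH2O stocks) or 1% ddH2O vehicle for 72 h at 37 °C. AlamarBlue was then added for 4.5 h in the dark and fluorescence read at ex 544/em 590 nm. Viability is blank-subtracted and expressed as % of vehicle. IC50 comes from a sigmoidal fit; ≥3 independent experiments.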

Data set [4] deals with HL-60. The experiment in a line: Induction of mitochondrial membrane depolarization in human HL60 cells at 50 to 100 uM after 48 hrs by JC1 staining-based flow cytometric analysis relative to vehicle control. It counts as functional, cell-based. A digest of the protocol: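 HL-60 cells at 200,000 cells/mL exposed 48 h to 0, 50 or 100 μM. Washed in PBS and stained with JC-1 (5 μM) 30 min at 37 °C. Resuspended in ice-cold PBS and read by flow cytometry: excitation 488 nm, emission 535 (green) and 595 nm (red). Rising green:red ratio scored as ΔΨm loss; % cells with loss reported. Mean ± SEM, ≥3 experiments.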
(In flow cytometry, cells or beads pass a laser one at a time.)

The test system of data set [5] is HL-60. The experiment in a line: Induction of apoptosis in human HL60 cells assessed as caspase 3/7 activation at 50 to 100 uM after 48 hrs by caspase-glo luminescence assay relative to vehicle control. It counts as functional, cell-based. The gist of the method:
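HL-60 cells seeded at 20,000 cells/100 μl and treated 48 h with 0, 50 or 100 μM. Viability first measured by AlamarBlue. Cells then lysed with an equal volume of Caspase-Glo 3/7 reagent, shaken 1 h at room temperature in darkness, and luminescence read. Luminescence normalised to viability. Mean ± SEM, ≥3 experiments; P<0.05 taken as significant.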

Data set [6] can be described thus: Cytotoxicity against human MCF10A cells assessed as cell viability reduction at 50 to 100 uM incubated for 72 hrs by alamar blue-based fluorimetric assay. As to conditions: mcf-10a. The gist of the method:
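MCF-10A cells, 2000 per well, were allowed to attach for 24 h, then treated with 50 or 100 µM or with 1% ddH2O vehicle for 72 h. AlamarBlue (10% v/v) was added for 4.5 h at 37 °C in the dark and fluorescence read at ex 544/em 590 nm. Viability is expressed as % of vehicle after blank subtraction; mean ± S.E.M., ≥3 experiments.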

Data set [7] in a line: Cytotoxicity against mouse NIH/3T3 cells assessed as cell viability reduction at 50 to 100 uM incubated for 72 hrs by alamar blue-based fluorimetric assay. As to conditions: nih3t3, 72 h. A digest of the protocol: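 NIH/3T3 cells seeded at 10,000 cells/mL and left 24 h at 37 °C before treatment. Compound at 50 or 100 μM final for 72 h, vehicle 1% (v/v) ddH2O. AlamarBlue 10% (v/v) then added for 4.5 h in darkness at 37 °C. Fluorescence read at ex 544/em 590 nm, blank subtracted, expressed as % of vehicle control. Mean ± S.E.M., at least 3 experiments.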
(Alamar Blue is a resazurin reagent that responds to reducing activity.)

Data set [8] has as its system HL-60. Kind of data set: Induction of apoptosis in human HL60 cells at 100 uM after 72 hrs by propidium iodide staining-based flow cytometric analysis. It counts as functional. A digest of the protocol:
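HL-60 cells seeded at 200,000 cells/mL and treated 72 h, vehicle 1% (v/v) ddH2O. Harvested by centrifugation, fixed overnight in ice-cold 70% EtOH/PBS at −20 °C, then PI-stained 30 min at 37 °C. Flow cytometry of 10,000 gated events. Apoptosis taken from pre-G1 (<2N DNA) peak. Mean ± S.E.M., ≥3 experiments.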

A short description of data set [9]: Cytotoxicity in human MCF10A cells assessed as induction of apoptosis at 50 to 100 uM after 72 hrs by propidium iodide staining-based flow cytometric analysis. It counts as cell-based. The settings on record: mcf-10a. A digest of the protocol:
(§1)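 Cells seeded at 6000 cells per cm² and left 24 h, then given compound at 50 or 100 μM or vehicle (1% ddH2O) for 72 h. Trypsinised, fixed overnight at −20 °C in ice-cold 70% EtOH/PBS, then PI-stained 30 min at 37 °C. 10,000 gated events per sample. Sub-diploid (<2N, M1) cells scored as apoptotic. Mean ± S.E.M., ≥3 experiments.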

Data set [10] is described as follows: Cytotoxicity in mouse NIH/3T3 cells assessed as induction of apoptosis at 50 to 100 uM after 72 hrs by propidium iodide staining-based flow cytometric analysis. Format: cell-based. As to conditions: nih3t3, 72 h. The gist of the method: as §1
Data set [11] can be described thus: Cytotoxicity against human Kelly cells assessed as cell viability reduction incubated for 72 hrs by alamar blue assay. Format: functional, cell-based. A digest of the protocol:
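Kelly cells, 6000 per well, were allowed to attach for 24 h, then treated in triplicate at 0.1–100 µM final or with ddH2O vehicle for 72 h at 37 °C. AlamarBlue was added for 4.5 h in the dark and fluorescence read at ex 544/em 590 nm. Blank-subtracted % of vehicle; IC50 from a sigmoidal dose-response fit; ≥3 independent experiments.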

The nature of data set [12]: Cell cycle arrest in human HL60 cells assessed as accumulation at pre-G1 phase at 50 uM after 24 hrs by propidium iodide staining-based flow cytometric analysis (reference value: 0.81 +/- 0.11%). Format: functional. The settings on record: HL-60.
Data set [13] in a line: Cell cycle arrest in human HL60 cells assessed as accumulation at pre-G1 phase at 50 uM after 48 hrs by propidium iodide staining-based flow cytometric analysis (reference value: 1.41 +/- 0.32%). Format: functional. The settings on record: HL-60.
Data set [14] can be described thus: Cell cycle arrest in human HL60 cells assessed as accumulation at pre-G1 phase at 50 uM after 72 hrs by propidium iodide staining-based flow cytometric analysis (reference value: 2.21 +/- 0.57%). It counts as functional. The settings on record: HL-60.
A short description of data set [15]: Cell cycle arrest in human HL60 cells assessed as accumulation at G0/G1 phase at 50 uM after 24 hrs by propidium iodide staining-based flow cytometric analysis (reference value: 56.05 +/- 1.4%). Format: functional. As to conditions: HL-60.
The nature of data set [16]: Cell cycle arrest in human HL60 cells assessed as accumulation at G0/G1 phase at 50 uM after 48 hrs by propidium iodide staining-based flow cytometric analysis (reference value: 58.77 +/- 2.33%). As to conditions: HL-60. Format: functional.
A short description of data set [17]: Cell cycle arrest in human HL60 cells assessed as accumulation at G0/G1 phase at 50 uM after 72 hrs by propidium iodide staining-based flow cytometric analysis (reference value: 59.5 +/- 1.5%). It counts as functional. The settings on record: HL-60.
The nature of data set [18]: Cell cycle arrest in human HL60 cells assessed as accumulation at S phase at 50 uM after 24 hrs by propidium iodide staining-based flow cytometric analysis (reference value: 24.46 +/- 1.15%). Format: functional. As to conditions: HL-60.
A short description of data set [19]: Cell cycle arrest in human HL60 cells assessed as accumulation at S phase at 50 uM after 48 hrs by propidium iodide staining-based flow cytometric analysis (reference value: 24.29 +/- 1.37%). It counts as functional. The settings on record: HL-60.
Data set [20] can be described thus: Cell cycle arrest in human HL60 cells assessed as accumulation at S phase at 50 uM after 72 hrs by propidium iodide staining-based flow cytometric analysis (reference value: 23.58 +/- 1.38%). It counts as functional. As to conditions: HL-60.
Data set [21] is described as follows: Cell cycle arrest in human HL60 cells assessed as accumulation at G2/M phase at 50 uM after 24 hrs by propidium iodide staining-based flow cytometric analysis (reference value: 16.73 +/- 0.59%). It counts as functional. As to conditions: HL-60.
Data set [22] can be described thus: Cell cycle arrest in human HL60 cells assessed as accumulation at G2/M phase at 50 uM after 48 hrs by propidium iodide staining-based flow cytometric analysis (reference value: 11.35 +/- 1.05%). The settings on record: HL-60. Format: functional.
The nature of data set [23]: Cell cycle arrest in human HL60 cells assessed as accumulation at G2/M phase at 50 uM after 72 hrs by propidium iodide staining-based flow cytometric analysis (reference value: 10.53 +/- 0.81%). Format: functional. The settings on record: HL-60.
Data set [24] can be described thus: Cell cycle arrest in human HL60 cells assessed as accumulation at polyploid Gn phase at 50 uM after 24 hrs by propidium iodide staining-based flow cytometric analysis (reference value: 2.96 +/- 0.79%). It counts as functional. The settings on record: HL-60.
Data set [25] in a line: Cell cycle arrest in human HL60 cells assessed as accumulation at polyploid Gn phase at 50 uM after 48 hrs by propidium iodide staining-based flow cytometric analysis (reference value: 3.02 +/- 0.56%). The settings on record: HL-60. It counts as functional.
A short description of data set [26]: Cell cycle arrest in human HL60 cells assessed as accumulation at polyploid Gn phase at 50 uM after 72 hrs by propidium iodide staining-based flow cytometric analysis (reference value: 3.43 +/- 0.48%). It counts as functional. As to conditions: HL-60.

Take `N=C(N)Oc1ccc(Oc2ccc(OC(=N)N)cc2)cc1`: the ΔTm in [1] was determined as 5 °C. In addition, the pKa in [2] came to 10.4. The IC50 in data set [3] was > 100 µM.
With `N=C(N)Oc1ccc(Sc2ccc(O)cc2)cc1`, the result with HL-60 [4] and in the data set with HL-60 [5] was Active. Also, the Activity entry is “Non-toxic” in data set [6]; “Toxic” in data set [7]; 63.6% with HL-60 [8]; “Non-toxic” in [9]; “Non-toxic” in data set [10]; 9% in data set [12]. The Activity in data set [13] turned out to be 55.5%; in data set [14] it was 39.9%; in [15], 11.2%; in data set [16], 12.7%; in data set [17], 18.2%; in [18], 14.9%. Also, the Activity in data set [19] came to 10.4%; in data set [20], 16.2%; in [21], 52.4%; in data set [22], 5.98%; in data set [23] it was 8.67%; in data set [24] it was 11.6%. For the same compound, the values for the Activity in data set [25] and in data set [26] were 15.3% and 15.8%, respectively. Also, the shift in melting temperature (ΔTm) in data set [1] came out at 2 °C. The IC50 in data set [3] is 52.9 µM; in data set [11], 33.9 µM.
